The text below walks through data of ChEMBL document CHEMBL2331545, “Synthesis of antioxidants for prevention of age-related macular degeneration” (J Nat Prod, 2013).

Calls of active or inactive are those of the source. The rule behind the calls is not given here.

Test [1] is described as follows: Inhibition of A2E photooxidation at 100 uM after 5 mins by reversed-phase HPLC analysis. Type of test: functional. In short, it runs like this: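 Cell-free assay: A2E (200 µM DMSO stock) added to DPBS, antioxidant from DMSO solution added to 100 µM final. Irradiated at 430 nm (2.8 mW/cm2) for 5 min. Samples diluted with EtOH and analysed by reversed-phase HPLC under dim red light. Percent photooxidation taken as A2E loss relative to unirradiated samples.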

A further test deals with ARPE-19. Briefly: Inhibition of intracellular A2E photooxidation in human ARPE19 cells at 20 uM after 18 days. Type of test: functional, cell-based. In short, it runs like this: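 ARPE-19 cells (lacking endogenous A2E) grown to confluence for 5 days, then fed 10 µM synthetic A2E for 18 days in medium with 10% FBS. Antioxidant at 20 µM present on days 10–18. Cells washed in DPBS and irradiated at 430 nm (2.8 mW/cm2) for 10 min. Trypsinised, counted, dried, methanol-extracted. A2E quantified by reversed-phase HPLC; loss versus unirradiated cells gave percent photooxidation.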

`O=c1c(O)c(-c2ccc(O)c(O)c2)oc2c(CN3CCc4cc(O)c(O)cc4C3)c(O)cc(O)c12`: the inhibition entry (in test [1]; with ARPE-19) was “Active” in each case.
Regarding `CN(CCN(C)Cc1c(O)cc(O)c2c(=O)c(O)c(-c3ccc(O)c(O)c3)oc12)Cc1c(O)cc(O)c2c(=O)c(O)c(-c3ccc(O)c(O)c3)oc12`, the inhibition result (in test [1]; in the test with ARPE-19) was “Active” throughout.
For the compound `O=c1c(O)c(-c2ccc(O)c(O)c2)oc2c(CN3CCOCC3)c(O)cc(O)c12`, the inhibition entry (in test [1]; with ARPE-19) was “Active” in each case.
As for `O=c1c(O)c(-c2ccc(O)c(O)c2)oc2cc(O)cc(O)c12`, the inhibition result (in test [1]; with ARPE-19) was “Active” throughout.
As for `O=c1c(O)c(-c2ccc(O)c(O)c2)oc2c(CN3CCN(Cc4c(O)cc(O)c5c(=O)c(O)c(-c6ccc(O)c(O)c6)oc45)CC3)c(O)cc(O)c12`, the inhibition entry (in test [1]; in the test with ARPE-19) was “Active” in each case.
